# Most compounds without a hit are left out; they make up all but 2.8% or so of the library.
# PAFAH2 FP inh = PAFAH2 enzyme inhibitors, primary screen, biochemical, fluorescence polarization, human; recombinant PAFAH2, FP-rhodamine activity probe; inhibition, % at 3.39 µM; 340,000 tested, 0.99% active; AID 492956, 2010;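 active means inhibition above the mean over all tested compounds plus 3 SD, cut at about 30% in these data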;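 further: inhibitors block probe labeling of enzyme so polarization drops; 0% = enzyme with DMSO and 100% = wells lacking PAFAH2 protein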
# ASAP1 inh = inhibitors of human ASAP1 ArfGAP activity, primary screen, biochemical, fluorescence polarization; Arf-GAP with SH3 domain, ANK repeat and PH domain-containing protein 1 (Homo sapiens), …; inhibition, % at 16.5 µM; AID 624377, 2012; ASAP1-stimulated ARF1 GTP hydrolysis, GDP FP detection; 360,000 tested, 0.19% active; in the data active means inhibition above about 25%;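 further: 0% = vehicle with enzyme and substrate and 100% = no enzyme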
# ARFGAP1 inhibitor = inhibitors of rat ARFGAP1 GAP activity, primary screen, biochemical, fluorescence polarization, GDP tracer; ADP-ribosylation factor GTPase-activating protein 1 (Rattus norvegicus), Q62848; Arfgap1-stimulated ARF1 GTP hydrolysis, GDP FP detection; AID 651572, 2012; 360,000 tested, 0.26% active; inhibition, % at 16.5 µM;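 active means inhibition above a per-plate limit, mean inhibition of low control wells plus 3 SD, cut at about 25% in these data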;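 further: 0% = DMSO wells with enzyme and 100% = wells lacking Arfgap1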
# Target sequence (Q62848 1-136 limits assumed): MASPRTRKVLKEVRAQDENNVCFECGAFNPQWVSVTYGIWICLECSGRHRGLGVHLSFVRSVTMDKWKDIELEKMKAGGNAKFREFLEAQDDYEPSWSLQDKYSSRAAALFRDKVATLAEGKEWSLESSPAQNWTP
#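 Material: truncated rat Arfgap1 GAP domain; Incubation: compound-enzyme preincubation 20 min, reaction 120 min, detection 60 min, 25 °C; Read-out: percent inhibition of Arfgap1-stimulated GTP hydrolysis; Technique: FP, GDP Alexa 633 tracer displaced from anti-GDP antibody, 620/688 nm; Controls: No-Arfgap1 wells (100%) versus DMSO full-reaction wells (0%); Replication: single well per compound.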
# pPAFAH FP inh = pPAFAH enzyme inhibitors, primary screen, biochemical, fluorescence polarization, human; Platelet-activating factor acetylhydrolase (Homo sapiens), Q13093; recombinant pPAFAH, FP-rhodamine probe fluorescence polarization; inhibition, % at 3.39 µM; 330,000 tested, 1.5% active;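 active means inhibition above the mean inhibition across the screen plus 3 SD, cut at about 25% in these data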;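 further: inhibitors block binding of the rhodamine activity-based probe so polarization drops; 0% = enzyme with DMSO and 100% = wells lacking pPAFAH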
# Target sequence (Q13093 whole entry, looked up): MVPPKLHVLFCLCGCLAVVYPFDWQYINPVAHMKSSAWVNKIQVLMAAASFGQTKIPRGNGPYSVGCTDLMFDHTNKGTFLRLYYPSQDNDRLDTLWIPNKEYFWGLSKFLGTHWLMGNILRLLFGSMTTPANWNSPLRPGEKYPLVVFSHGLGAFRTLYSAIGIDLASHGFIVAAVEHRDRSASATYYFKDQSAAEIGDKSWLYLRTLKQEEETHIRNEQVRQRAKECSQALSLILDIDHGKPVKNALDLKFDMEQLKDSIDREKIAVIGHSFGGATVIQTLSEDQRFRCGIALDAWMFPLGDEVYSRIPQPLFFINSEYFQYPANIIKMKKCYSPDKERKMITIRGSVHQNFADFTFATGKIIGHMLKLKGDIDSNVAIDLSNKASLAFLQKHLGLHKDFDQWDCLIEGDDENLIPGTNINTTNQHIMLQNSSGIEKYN
# PAFAH1B2 FP inh = PAFAH1B2 enzyme inhibitors, primary screen, biochemical, fluorescence polarization, human; inhibition, % at 3.39 µM; AID 492953, 2010; Platelet-activating factor acetylhydrolase IB subunit alpha2 (Homo sapiens), P68402; recombinant PAFAH1B2, FP-rhodamine activity probe; 340,000 tested, 1.2% active;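 active means inhibition above the mean of all tested compounds plus 3 SD, cut at about 24% in these data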;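 further: 0% = enzyme with DMSO and 100% = wells lacking PAFAH1B2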
# PAFAH1B3 inh = PAFAH1B3 enzyme inhibitors, primary screen, biochemical, fluorescence polarization, human | Platelet-activating factor acetylhydrolase IB subunit alpha1 (Homo sapiens), Q15102 | recombinant PAFAH1B3, FP-rhodamine probe | inhibition, % at 3.39 µM | 340,000 tested, 0.28% active;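 active means inhibition above the screen-wide average of all tested compounds plus 3 SD, cut at about 25% in these data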;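 further: 0% = enzyme with DMSO only and 100% = wells lacking PAFAH1B3 protein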
# An asterisk follows results filed as active; / = no result given.
SMILES,PAFAH2 FP inh,ASAP1 inh,ARFGAP1 inhibitor,pPAFAH FP inh,PAFAH1B2 FP inh,PAFAH1B3 inh
CC(C)(CC(=O)O)CC(=O)N1CCCN(c2nccc(C(F)(F)F)n2)CC1,-1,-6,0,3,4,6
CCOC(=O)CSc1nnc(-c2cc(OC)c(OC)c(OC)c2)o1,-2,-5,0,1,5,0
Fc1ccc(-[n+]2nc(Nc3ccccc3)sc2-c2c3ccccc3cc3ccccc23)cc1,5,6,-11,26*,-4,12
CCC(CO)Oc1cc(NC(=O)Cc2ccccc2)c2ncn(C(C)C)c2c1 (stereo unspecified),16,7,-4,26*,1,1
O=C(Nc1ccccc1)O[C@@H]1C[C@H]2CCC(=O)N3CC[C@@H](C1)[C@@H]23,/,/,/,2,/,/
CC1C(=O)N(Cc2cn(CC3CCCCC3)nn2)CCS(=O)(=O)N1Cc1ccc(-c2cccc(CO)c2)cc1 (stereo unspecified),/,8,-4,/,/,/
Cc1ccc(S(=O)(=O)NCC2(c3ccccc3)CCOCC2)cc1,9,1,6,0,26*,6
COc1ccc(NS(=O)(=O)c2cc(NC(=O)C3=NN(c4ccccc4)C(=O)CC3)ccc2OC)cc1,5,1,8,-2,4,9
CCOc1cccc(CNc2ccc(O)cc2)c1OCc1ccc(Cl)cc1Cl,4,-13,-9,31*,10,16
CCN(C(=O)Cn1c(=O)oc2ccccc21)c1ccc(C)c(C)c1,2,-8,7,4,0,-4
COc1ccccc1CCC(=O)NNC(=O)c1cccs1,0,-1,-6,3,2,0
O=C(/C=C/c1ccc(F)cc1)N1CCN(c2ncccn2)CC1,3,-17,13,-4,1,4
O=C(OCC(=O)c1ccc(Cl)s1)c1cnccn1,8,-8,-4,26*,3,2
CN(C)C(=O)CSc1ccccc1C(=O)OCC(=O)NC1CC1,6,6,-3,3,1,6
Cc1c(C(=O)O)cccc1-c1ccc(/C=N/Nc2ccc(Br)cc2)o1,20,9,-11,26*,3,6
O=C1C=C(NCc2ccc(Cl)cc2)CC(c2ccco2)C1 (stereo unspecified),11,3,7,11,29*,12
CCNC(=O)C(=O)NCCc1ccc(Cl)cc1,-3,4,2,5,25*,4
O=C(CNC(=S)N(CCCN1CCOCC1)Cc1cccs1)NCCCN1CCOCC1,4,3,-5,2,6,4
Cc1ccc(CS(=O)(=O)CCC(=O)NCc2ccccc2Cl)cc1,-6,0,0,29*,8,6
O=C(/C=C/c1ccccc1)CC(O)(c1ccccc1)C(F)(F)F (stereo unspecified),9,0,-1,2,55*,-2
CCCCOc1ccc(C(=O)Nc2ccc(S(=O)(=O)Nc3onc(C)c3C)cc2)cc1,-2,-2,-12,6,2,8
O=C1CC(=C(c2ccccc2)c2ccccc2)C(=O)N1CCCN1CCN(c2cccc(Cl)c2)CC1,-2,-3,20,10,1,10
CCOc1ccc(OCCC(=O)OCC(=O)NNC(=O)c2ccccc2)cc1,7,-13,4,28*,0,0
O=C(Nc1ccc(-c2csc(Nc3cccc(C(F)(F)F)c3)n2)cc1)c1cc([N+](=O)[O-])cc(C(F)(F)F)c1,48*,-3,6,-1,24,27*
COc1ccc2cc(C(=O)Nc3ccccc3)sc(=O)c2c1OC,1,-9,9,0,-3,1
SMILES,PAFAH2 FP inh,ASAP1 inh,ARFGAP1 inhibitor,pPAFAH FP inh,PAFAH1B2 FP inh,PAFAH1B3 inh
CNc1ncnc2c1ncn2[C@H]1CN(CCOC)C[C@@H](CO)O1,/,-3,15,/,/,/
O=C(COc1ccc(S(=O)(=O)Nc2ccccc2)cc1)N1CCOCC1,5,4,-5,27*,-2,3
O=C(O)c1cc(-c2cccc(Cl)c2)nc2nc(N3CCCCC3)sc12,12,4,-1,0,82*,27*
Oc1ccc(C2Nc3cccc4cccc(c34)N2)c(O)c1,-5,17,9,2,17,36*
C[C@@H]1CN([C@H](C)CO)C(=O)CCCn2nncc2CO[C@@H]1CN(C)C(=O)CCC(F)(F)F,/,7,-3,/,/,/
COc1ccc(NS(=O)(=O)c2cccc(C(=O)NCC3(N(C)C)CCCCC3)c2)cc1,-5,14,7,30*,-5,6
O=C(NNS(=O)(=O)c1ccc(Cl)cc1)c1ccc(S(=O)(=O)N2CCCCC2)cc1,-7,-13,-4,0,11,0
O=C(CNC(=O)c1ccccc1)N/N=C/c1cc(Br)ccc1O,4,2,-5,9,27*,10
C=CCn1c(SCC#N)nc2c(c1=O)C(C)(C)Cc1ccccc1-2,0,5,2,5,25*,2
COc1ccccc1-n1c(SCC(=O)NC(C)(C)C)nc(O)cc1=O,1,-2,6,3,-2,7
CC1(C)CC2(CC(c3ccc(F)cc3)c3ccc(O)cc3O2)NC(=S)N1 (stereo unspecified),1,-6,-2,1,12,-1
O=C(COC(=O)Cc1ccccc1F)Nc1ccc(SC(F)F)cc1,3,-4,0,26*,0,3
Cc1ccc(S(=O)(=O)N(C)CC(=O)Nc2cc(C)ccn2)cc1,0,2,10,-5,5,7
O=C(NCc1ccccc1)C1(c2cccc(F)c2)CCCC1,10,-8,-17,-5,26*,7
COC(=O)C(NC(=O)c1ccccc1)C(C)(C)SCc1ccccc1 (stereo unspecified),/,-16,5,/,/,/
CCC(C)C(=O)Nc1nc(C)c(-c2csc(Nc3cc(OC)ccc3OC)n2)s1 (stereo unspecified),-5,2,11,32*,12,16
COc1cccc(C(=O)Oc2ccc(/C=N/Nc3ccc(C(=O)O)cc3)cc2OC)c1,1,8,2,28*,10,11
